E-sel inducer: E-selectin induction in HUVECs, primary screen, imaging, HUVEC, immunofluorescence imaging, single point; activation, % at 7.58 µM; normalized: neutral wells 0, TNF-alpha wells 100; hit rate 0.37% among 260,000; P16581;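 active means mean E-selectin-positive cell signal at least 10% of the positive control, reached in at least 60% of replicates, without over 20% cell loss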
Target sequence (P16581 whole entry, looked up): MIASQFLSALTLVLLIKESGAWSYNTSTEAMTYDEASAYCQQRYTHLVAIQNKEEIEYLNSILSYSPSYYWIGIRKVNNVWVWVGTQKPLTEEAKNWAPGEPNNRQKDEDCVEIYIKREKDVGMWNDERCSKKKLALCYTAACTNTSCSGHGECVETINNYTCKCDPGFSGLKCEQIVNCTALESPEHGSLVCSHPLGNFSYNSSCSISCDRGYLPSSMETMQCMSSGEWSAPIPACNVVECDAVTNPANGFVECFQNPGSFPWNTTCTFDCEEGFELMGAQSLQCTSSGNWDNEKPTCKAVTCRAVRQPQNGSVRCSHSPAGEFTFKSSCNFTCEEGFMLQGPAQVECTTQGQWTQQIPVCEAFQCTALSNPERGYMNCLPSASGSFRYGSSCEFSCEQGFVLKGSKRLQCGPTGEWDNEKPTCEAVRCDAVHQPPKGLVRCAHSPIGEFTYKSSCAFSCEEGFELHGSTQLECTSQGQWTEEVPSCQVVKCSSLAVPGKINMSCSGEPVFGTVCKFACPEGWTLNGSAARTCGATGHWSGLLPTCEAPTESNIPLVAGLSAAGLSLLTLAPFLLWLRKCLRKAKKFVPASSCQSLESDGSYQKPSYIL
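System: HUVEC / Compound: single concentration / Signal: immunofluorescence imaging / Read-out: percent E-selectin-positive cells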
FGF22 binding: binders of human FGF22 protein, primary screen, FGF22 synaptogenesis inhibitor project, biophysical, thermal shift, single point | activity (Tm shift, normalised), % at 9.99 µM | hit rate 1.5% among 340,000 | recombinant FGF22 thermal shift, SYPRO orange fluorescence; percent of sucrose octasulfate shift, DMSO zero | Fibroblast growth factor 22 (Homo sapiens), Q9HCT0 | AID 651658, 2012;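 active means mean Tm shift, scaled 0 neutral to 100 positive control, at about 1.3% or above, every replicate too, limit read from the data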
Statin myotox sup: suppressors of statin myotoxicity in C2C12 myotubes, primary screen, cell-based, single point, plate reader; C2C12 myotubes + simvastatin, ATP luminescence, 48 h; scaled: DMSO 0, geranylgeraniol control 100; rescue of ATP level, % at 7.49 µM; hit rate 0.78% among 330,000;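 active means mean ATP rescue above about 67%, or every replicate alone reaching that limit, limit read from the data, passing the limit was not always enough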;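 further: myotubes were challenged with 10 µM simvastatin during compound exposure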
Ecoli rRNA inh: reduced GFP signal of wild-type E. coli, primary screen, bacterial rRNA inhibitor project, GFP/RFP fluorescence, OD600, single point | E. coli WT GFP vs humanized-ribosome RFP mutants, 24 h; stronger effect = lower value; DMSO median 0, no signal -100 | GFP signal change (wild-type ribosome), % (test concentration not listed) | hit rate 1.6% among 350,000 | AID 720706, 2013;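 active means significant combined selectivity score with lowered wild-type GFP, culture density cut under 30%, mutant RFP and density less affected; inactive means any of these conditions unmet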
FN deposition inh: inhibitors of fibronectin matrix deposition, primary screen, AH1F cells, Alexa488-fibronectin fluorescence, plate reader; AH1F fibroblasts, overnight; hit rate 0.086% among 350,000; inhibition, % at 12.6 µM;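 active means mean inhibition across replicates of 30% or more, regardless of how many single replicates reach that level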;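 further: positive control wells lacked labelled fibronectin entirely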
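Test system: AH1F fibroblast monolayer depositing Alexa488-labelled fibronectin into matrix. Input: 10000 cells per well. Technique: fluorescence, ex 485 nm, em 525 nm. Buffer or medium: DMEM plus 2% serum, read in PBS. Timing: 1 h cell adhesion before compound, then overnight fibronectin incubation. Compound: single dose, pinned. Read-out basis: inhibition from reduced deposited-fibronectin fluorescence.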
SIRT5 inh: SIRT5 desuccinylase inhibitors, primary screen, biochemical, fluorescence imaging, single point, set 5; hit rate 1.1% among 330,000; NAD-dependent protein deacylase sirtuin-5, mitochondrial (Homo sapiens), Q9NXA8; Purified SirT5, succinyl-peptide AMC, trypsin-coupled fluorescence; inhibition, % at 15 µM; AID 652115, 2013; in the data active means inhibition above about 15%
An asterisk follows results filed as active; . = no result shown. Shown are actives, neighbours in structure and some others; about 4% of the full set was active somewhere.

SMILES	E-sel inducer	FGF22 binding	Statin myotox sup	Ecoli rRNA inh	FN deposition inh	SIRT5 inh
O=S(=O)(c1cccs1)N1CCCCN2[C@H](CO)[C@H](c3ccc(C4=CCCC4)cc3)[C@@H]2C1	0	0	7	-7	.	2
Cc1ccc2c(c1)[C@H]1[C@H](CO2)[C@H](c2ccccc2)[C@]2(C)C(=O)Nc3ccc(Cl)cc3C(=O)N12	0	-1	2	10	6	16*
CCCNC(=O)N1C[C@@H](C)[C@H](OC)CN(C)C(=O)c2cc(NC(=O)CCC)ccc2OC[C@@H]1C	0	0	10	-1	-34	1
COc1cccc(C(=O)Nc2nc3c(c(=O)[nH]2)CCCC3)c1	.	.	96*	.	3	.
CN(C)C(=O)CSc1nc(-c2ccccc2)nc2c1CCCC2	.	.	77*	.	.	.
O=[N+]([O-])c1ccccc1/C=N/Nc1nc(N2CCCC2)nc(N2CCCC2)n1	.	0	-5	-12*	.	1
COCC(=O)Nc1ccc2c(c1)OC[C@H](C)N(C(=O)c1ccccn1)C[C@H](C)[C@H](OC)CN(C)C2=O	0	.	-1	2	1	.
COc1ccc2c3c(n(C)c2c1)[C@@H](CO)N(CC1CC1)CC31CCN(C(=O)c2ccc(F)cc2)CC1	0	0	.	-3	.	1
CCOC(=O)C1(Cc2ccc(Cl)cc2)CCN(C(=O)c2cc(C)nc(C)n2)CC1	.	43*	8	-15	-8	-1
Cc1cc(=O)[nH]c(N)n1	4	0	4	10	6	-4
COc1ccc(S(=O)(=O)N(C)C[C@H]2OCCCC[C@@H](C)Oc3ccc(NC(=O)NC(C)C)cc3C(=O)N([C@H](C)CO)C[C@@H]2C)cc1	0	0	.	-1	.	1
CCOC(=O)c1cc2c(c(-c3cccc(-c4cccc(OC)c4)c3)n1)[C@@H](CCO)N(S(=O)C(C)(C)C)C2 (stereo not given in full)	0	0	.	-6	2	-4
COc1ccc2c3c([nH]c2c1)[C@H](CO)NCC31CN(C(=O)c2ccccc2)C1	.	.	.	2	.	.
O=c1cc(-c2ccccc2[N+](=O)[O-])oc2ccccc12	.	43*	.	-8	.	-1
Cc1cc(C)n(-c2n[nH]c(C)c2[N+](=O)[O-])n1	6	44*	.	5	-5	-3
Oc1ccc(Cl)cc1CNCc1ccc(F)c(F)c1	0	0	-12	-11	10	.
O=C(NC1CCC1)[C@H]1[C@H](CO)[C@H]2Cn3c(ccc(-c4ccccc4)c3=O)[C@@H]1N2CC1CC1	0	0	21	-3	.	-4
N#CC1=C(N)Oc2n[nH]c(-c3cccs3)c2C1c1ccsc1 (stereo not given)	.	.	13	.	.	.
CC1(C)CC(=O)C2=C(C1)c1c(ccc3ccccc13)NC2c1ccc(Br)o1 (stereo not given)	.	.	107*	.	.	.
O=C(Nc1nc(=O)c2ccccc2s1)c1ccc(F)cc1	.	0	19	-4	.	-3
Cc1ccc(/C=C2\CCCC3=C2NC(=S)NC3c2ccc(C)cc2)cc1 (stereo not given)	.	0	.	2	-2	1
CN1C(=O)c2cc(NC(=O)c3cccc(F)c3)ccc2OC[C@@H]2O[C@H](CC(=O)O)CC[C@@H]21	0	0	-9	1	-9	.
COc1ccc(/C=N/n2c(C)nc3ccccc3c2=O)cc1	31*	0	14	1	3	-4
O=C1NC(=O)C2(CCc3ccccc32)N1 (stereo not given)	.	.	65*	.	.	.
COC(=O)C1=C(C)N(Cc2ccccc2)C(=S)NC1c1cccc(OC)c1 (stereo not given)	4	0	.	-29*	9	-1
O=C(O)CCN=Cc1c(O)c2ccccc2oc1=O	.	43*	.	-5	-7	5
CC(C)C(=O)Nc1cc(S(=O)(=O)N2CCOCC2)ccc1N1CCCCC1	0	0	108*	-2	.	1
